The target of test [1] is 5-hydroxytryptamine receptor 2A (Homo sapiens, UniProt P28223). In words: Displacement of [3H]-Ketanserin from human 5-HT2A receptor expressed in HEK293 cell membranes after 1 hr by microbeta liquid scintillation counting analysis. Summed up: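 Competition binding on membranes from HEK293 cells stably expressing human 5-HT2A, prepared by homogenization and two 35 000 g centrifugations. Incubated 1 h at 37°C, then filtered and counted. Triplicate points at 7–8 concentrations, 10⁻¹¹–10⁻⁴ M. Ki from Cheng-Prusoff, ≥3 separate experiments.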

Test [2] concerns Mus musculus. In words: Antidepressant-like activity in Swiss albino mouse assessed as decrease in immobility time at 2.5 mg/kg, ip measured last 4 mins of 6 mins test by forced swim test relative to control. The class given is functional. Also noted: scale not given: the % may be the effect or the level left. Summed up:
(§1)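 Male Swiss albino mice (22–26 g), used once, observer blind. Drugs dissolved in distilled water, given i.p. at 10 ml/kg: test compounds 60 min, citalopram 30 min before testing; controls got vehicle. Mice placed 6 min in a cylinder with 10 cm water at 23–25°C; immobility scored over the last 4 min. 7–12 mice/group; one-way ANOVA then Bonferroni.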

Test [3] deals with T1, D(2) dopamine receptor (Homo sapiens, UniProt P14416). In words: Displacement of [3H]-Raclopride from human dopamine D2L receptor expressed in HEK293 cell membranes after 1 hr by microbeta liquid scintillation counting analysis. A digest of the protocol: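 HEK293 membranes expressing human D2L. Incubated 1 h at 37°C, rapid filtration. 1 µM (+)butaclamol defined nonspecific binding. Triplicates at 7–8 concentrations, 10⁻¹¹–10⁻⁴ M. Ki via Cheng-Prusoff, ≥3 experiments.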

Test [4] has as its target T2, 5-hydroxytryptamine receptor 1A (Homo sapiens, UniProt P08908).
T2 sequence (P08908 whole entry): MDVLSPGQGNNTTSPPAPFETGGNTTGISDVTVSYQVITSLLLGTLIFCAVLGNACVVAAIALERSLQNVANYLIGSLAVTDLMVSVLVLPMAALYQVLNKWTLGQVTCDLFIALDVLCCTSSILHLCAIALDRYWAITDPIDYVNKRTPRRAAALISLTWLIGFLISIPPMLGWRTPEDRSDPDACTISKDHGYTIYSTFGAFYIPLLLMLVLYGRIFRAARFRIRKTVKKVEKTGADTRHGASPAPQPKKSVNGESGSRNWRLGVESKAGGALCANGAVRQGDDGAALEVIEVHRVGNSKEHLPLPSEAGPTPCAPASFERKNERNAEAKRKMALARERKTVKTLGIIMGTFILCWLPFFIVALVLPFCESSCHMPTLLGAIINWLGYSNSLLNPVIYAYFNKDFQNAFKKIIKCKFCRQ
In words: Displacement of [3H]-8-OH-DPAT from human 5-HT1A receptor expressed in HEK293 cell membranes after 1 hr by microbeta liquid scintillation counting analysis. Summed up:
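HEK293 membranes with stably expressed human 5-HT1A, washed by two 35 000 g spins. Buffer 50 mM Tris-HCl, 0.1 mM EDTA, 4 mM MgCl₂, 10 μM pargyline, 0.1% ascorbate. Incubated 1 h at room temperature, then rapid filtration. 10 µM 5-HT defined nonspecific binding. Tested in triplicate over 10⁻¹¹–10⁻⁴ M (7–8 concentrations). Ki via Cheng-Prusoff, mean of ≥3 experiments.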

Test [5] deals with T3, 5-hydroxytryptamine receptor 7 (Homo sapiens, UniProt P34969). The test can be described thus: Displacement of [3H]-5-CT from human 5-HT7 receptor expressed in HEK293 cell membranes after 1 hr by microbeta liquid scintillation counting analysis. Summed up: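 Membranes from HEK293 pellets stably expressing human 5-HT7b, homogenized and centrifuged twice at 35 000 g (4°C) with 15 min 37°C incubation between. Buffer 50 mM Tris-HCl, 4 mM MgCl₂, 10 μM pargyline, 0.1% ascorbate. Incubated 1 h at 37°C, then filtered. Nonspecific binding defined with 10 µM 5-HT. Triplicates at 7–8 concentrations (10⁻¹¹–10⁻⁴ M). Ki by Cheng-Prusoff, ≥3 experiments.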

Test [6] concerns the target 5-hydroxytryptamine receptor 6 (Homo sapiens, UniProt P50406). The test can be described thus: Displacement of [3H]-LSD from human 5-HT6 receptor expressed in HEK293 cell membranes after 1 hr by microbeta liquid scintillation counting analysis. Summed up:
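Human 5-HT6 stably expressed in HEK293; cell membranes washed by two 35 000 g spins. Buffer 50 mM Tris-HCl, 0.5 mM EDTA, 4 mM MgCl₂. Incubated 1 h at 37°C, filtered. Nonspecific binding with 10 µM methiothepine. 7–8 concentrations (10⁻¹¹–10⁻⁴ M) in triplicate. Ki by Cheng-Prusoff, ≥3 experiments.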

For test [7], the system named is Mus musculus. In words: Antidepressant-like activity in Swiss albino mouse assessed as decrease in immobility time at 1.25 mg/kg, ip measured last 4 mins of 6 mins test by forced swim test relative to control. Also noted: scale not given: the % may be the effect or the level left. It counts as functional. Summed up:
as §1

Test [8] addresses T1, D(2) dopamine receptor. The test can be described thus: Antagonist activity at human dopamine D2 receptor expressed in HEK293 cells at 1 uM assessed as inhibition of dopamine-induced cAMP production. It counts as functional, cell-based. Summed up:
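Cellular cAMP antagonist assay run by a contract lab on HEK293 cells stably expressing human D2 receptor. Compound tested at 10⁻⁶ M. Result given as % inhibition of the control agonist response to dopamine 30 nM.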

The target of test [9] is T4, 5-hydroxytryptamine receptor 1A (Homo sapiens) (UniProt P08908).
T4 sequence (whole entry): T2 sequence (P08908 whole entry)
The test can be described thus: Antagonist activity at human 5-HT1A receptor expressed in HEK293 cells assessed as inhibition of 8-OH-DPAT-induced cAMP production at 1 uM by fluorescence assay. It counts as functional, cell-based. A digest of the protocol:
(§2)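 Cellular cAMP functional antagonist assay run by a contract lab. Human 5-HT7 receptor was stably expressed in CHO cells, and human 5-HT1A in HEK293 cells. Read-out was % inhibition of the control agonist response.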

For test [10], the system named is Mus musculus. The test can be described thus: Antipsychotic activity in CD-1 mouse assessed as inhibition of MK-801-induced hyperlocomotor activity at 30 mg/kg, ip pretreated with MK-801 for 15 mins followed by compound administration for 60 mins. It counts as functional, organism-based. Summed up:
(§3)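 Male CD-1 mice, tested in the light phase, observer blind. Test compounds i.p. 60 min and MK-801 i.p. 15 min before testing, in distilled water at 10 ml/kg; vehicle controls. After 30 min cage habituation, ambulation recorded by activity monitor for 1 h in 5-min bins. 8–10 animals/group; mean ± SEM, one-way ANOVA with Bonferroni test.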

The target of test [11] is T3, 5-hydroxytryptamine receptor 7. In words: Antagonist activity at human 5-HT7 receptor expressed in CHOK1 cells assessed as inhibition of serotonin-induced cAMP production at 1 uM after 30 mins by HTRF assay. The class given is functional, cell-based. Summed up:
as §2

For test [12], the system named is Mus musculus. In words: Antipsychotic activity in CD-1 mouse assessed as inhibition of MK-801-induced hyperlocomotor activity at 5 to 20 mg/kg, ip pretreated with MK-801 for 15 mins followed by compound administration for 60 mins. The class given is functional, organism-based. Summed up: as §3
The test system of test [13] is Mus musculus. The test can be described thus: Antipsychotic activity in CD-1 mouse assessed as inhibition of dizocilpine-induced hyperlocomotor activity at 0.5 mg/kg, ip pretreated with dizocilpine for 15 mins followed by compound administration for 60 mins. The class given is functional, organism-based. A digest of the protocol: as §3
Test [14] concerns Mus musculus. In words: Antidepressant-like activity in Swiss albino mouse assessed as decrease in immobility time administered ip for 30 mins measured last 4 mins of 6 mins test by forced swim test relative to control. The class given is functional. Particulars: read-out: MED. Summed up: as §1
Test [15] relates to Mus musculus. The test can be described thus: Antipsychotic activity in CD-1 mouse assessed as inhibition of MK-801-induced hyperlocomotor activity administered ip pretreated with MK-801 for 15 mins followed by compound treatment for 60 mins. The class given is functional. Particulars: CD-1, ip, read-out: MED. A digest of the protocol:
as §3

Test [16] relates to Mus musculus. The test can be described thus: Antipsychotic activity in CD-1 mouse assessed as inhibition of MK-801-induced hyperlocomotor activity at 2.5 to 30 mg/kg, ip pretreated with MK-801 for 15 mins followed by compound administration for 60 mins. It counts as functional, organism-based. A digest of the protocol:
as §3

Test [17] deals with Mus musculus. In words: Antidepressant-like activity in Swiss albino mouse assessed as decrease in immobility time at 0.625 mg/kg measured last 4 mins of 6 mins test by forced swim test relative to control. More on the design: scale not given: the % may be the effect or the level left. It counts as functional. Summed up:
as §1

The subject of test [18] is Mus musculus. In words: Antipsychotic activity in CD-1 mouse assessed as inhibition of MK-801-induced hyperlocomotor activity at 10 to 20 mg/kg, ip pretreated with MK-801 for 15 mins followed by compound administration for 60 mins. It counts as functional, organism-based. A digest of the protocol: as §3
For test [19], the system named is Mus musculus. In words: Antidepressant-like activity in Swiss albino mouse assessed as decrease in immobility time at 1.25 mg/kg, ip for 30 mins measured last 4 mins of 6 mins test by forced swim test relative to control. More on the design: scale not given: the % may be the effect or the level left. The class given is functional. A digest of the protocol:
as §1

Calls of active or inactive are those of the source. No cut-off for these calls is given here.

T3 sequence (P34969 whole entry): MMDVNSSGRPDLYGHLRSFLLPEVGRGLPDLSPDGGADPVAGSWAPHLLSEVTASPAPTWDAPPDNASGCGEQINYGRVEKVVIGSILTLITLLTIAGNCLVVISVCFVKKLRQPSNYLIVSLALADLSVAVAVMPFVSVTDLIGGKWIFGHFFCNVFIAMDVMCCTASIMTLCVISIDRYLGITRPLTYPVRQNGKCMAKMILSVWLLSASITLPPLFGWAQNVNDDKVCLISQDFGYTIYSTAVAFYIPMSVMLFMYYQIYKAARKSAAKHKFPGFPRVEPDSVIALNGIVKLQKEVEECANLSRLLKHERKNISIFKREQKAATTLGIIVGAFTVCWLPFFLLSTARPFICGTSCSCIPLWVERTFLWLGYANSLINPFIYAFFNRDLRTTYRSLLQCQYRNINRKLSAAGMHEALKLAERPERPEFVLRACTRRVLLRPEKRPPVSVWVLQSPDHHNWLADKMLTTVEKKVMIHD
5-hydroxytryptamine receptor 2A, sequence (P28223 whole entry): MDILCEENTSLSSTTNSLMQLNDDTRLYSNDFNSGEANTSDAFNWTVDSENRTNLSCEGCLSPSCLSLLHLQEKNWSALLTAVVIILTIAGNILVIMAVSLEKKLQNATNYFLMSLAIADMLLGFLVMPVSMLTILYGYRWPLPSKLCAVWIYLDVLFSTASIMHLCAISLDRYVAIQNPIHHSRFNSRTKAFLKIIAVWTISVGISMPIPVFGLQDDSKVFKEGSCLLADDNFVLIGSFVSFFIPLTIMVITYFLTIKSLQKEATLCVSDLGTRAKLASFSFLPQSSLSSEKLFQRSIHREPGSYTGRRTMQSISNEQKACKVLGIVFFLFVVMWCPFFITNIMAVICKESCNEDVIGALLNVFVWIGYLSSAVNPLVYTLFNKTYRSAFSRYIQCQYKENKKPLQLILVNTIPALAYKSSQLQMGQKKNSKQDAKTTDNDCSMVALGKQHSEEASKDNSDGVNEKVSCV
T1 sequence (P14416 whole entry): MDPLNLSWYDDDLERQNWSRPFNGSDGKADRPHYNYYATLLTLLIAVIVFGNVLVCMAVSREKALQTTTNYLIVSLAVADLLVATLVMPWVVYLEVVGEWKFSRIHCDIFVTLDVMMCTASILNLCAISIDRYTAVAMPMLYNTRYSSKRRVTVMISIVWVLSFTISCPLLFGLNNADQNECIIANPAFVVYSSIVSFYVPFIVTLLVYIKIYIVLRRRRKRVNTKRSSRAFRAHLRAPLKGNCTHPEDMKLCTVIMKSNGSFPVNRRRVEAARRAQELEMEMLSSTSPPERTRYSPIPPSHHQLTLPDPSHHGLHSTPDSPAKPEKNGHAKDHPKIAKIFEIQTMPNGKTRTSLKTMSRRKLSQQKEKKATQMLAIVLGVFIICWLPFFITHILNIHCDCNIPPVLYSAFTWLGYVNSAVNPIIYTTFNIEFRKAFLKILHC
5-hydroxytryptamine receptor 6, sequence (P50406 whole entry): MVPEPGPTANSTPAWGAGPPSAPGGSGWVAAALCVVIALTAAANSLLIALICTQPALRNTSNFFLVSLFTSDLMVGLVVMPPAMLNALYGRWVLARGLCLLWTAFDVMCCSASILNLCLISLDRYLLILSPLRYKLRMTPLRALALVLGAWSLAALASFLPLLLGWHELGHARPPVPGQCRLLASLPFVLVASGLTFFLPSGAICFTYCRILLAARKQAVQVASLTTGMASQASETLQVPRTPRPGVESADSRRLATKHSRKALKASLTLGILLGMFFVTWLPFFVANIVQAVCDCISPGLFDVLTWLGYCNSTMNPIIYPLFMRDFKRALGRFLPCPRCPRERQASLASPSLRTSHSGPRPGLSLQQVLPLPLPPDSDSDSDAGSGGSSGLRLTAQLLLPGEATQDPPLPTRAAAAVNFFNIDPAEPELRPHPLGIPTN

Regarding `O=S(=O)(c1cncc2ccccc12)N1CCC(CCN2CCN(c3cccc(Cl)c3)CC2)CC1`, the inhibition constant Ki in [1] is 157 nM; at D(2) dopamine receptor [3], 37 nM; in test [4], 32 nM; in test [5], 18 nM; in test [6] it was 1190 nM. Further, the Activity with Mus musculus [2] stood at 32%; in the test with Mus musculus [7] it was 36%. For the same compound, the figures for the inhibition (on D(2) dopamine receptor [8]; in [9]; in test [11]) were 85%, 69% and 73%, respectively. Besides, the inhibition entry in the test on Mus musculus [10] is “Active”.

As to `O=S(=O)(c1cncc2ccccc12)N1CCC(CCN2CCN(c3cccc(Cl)c3Cl)CC2)CC1`, the Ki in test [1] is 371 nM; on D(2) dopamine receptor [3] it was 30 nM; in test [4], 29 nM; in test [5], 39 nM; in test [6], 309 nM. The inhibition entry in the test on Mus musculus [12] is “inactive”. Besides, the inhibition turned out to be 79% on D(2) dopamine receptor [8], 64% in test [9] and 75% in test [11].

With `O=C1CCc2ccc(OCCCCN3CCN(c4cccc(Cl)c4Cl)CC3)cc2N1`, in the test on Mus musculus [13], the inhibition entry is “Active”.

For `O=S(=O)(c1cncc2ccccc12)N1CCC(CCN2CCN(c3ccc(Cl)cc3)CC2)CC1`, the minimal effective dose in the test with Mus musculus [14] worked out at 30 mg/kg; in the test on Mus musculus [15], 5 mg/kg. In addition, the inhibition result with Mus musculus [16] was “Active”.

Regarding `O=S(=O)(c1cccc2ncccc12)N1CCC(CCN2CCN(c3cccc(Cl)c3Cl)CC2)CC1`, the Ki worked out at 286 nM in [1]; 36 nM on D(2) dopamine receptor [3]; 45 nM in test [4]; 55 nM in test [5]; 401 nM in test [6]. In addition, the values for the minimal effective dose in the test with Mus musculus [14] (in the assay text read “for 60 mins” for “for 30 mins”) and in the test on Mus musculus [15] were 0.625 mg/kg and 10 mg/kg, respectively. Further, the Activity in the test with Mus musculus [17] was 23%. The inhibition result in the test on Mus musculus [18] was “Active”. The inhibition on D(2) dopamine receptor [8] was 88%; in [9], 63%; in [11], 69%.

In the case of `CN(C)CCCC1(c2ccc(F)cc2)OCc2cc(C#N)ccc21` (configuration not stated) [CITALOPRAM], the Activity in the test with Mus musculus [19] is listed as 28%.

(Values after ChEMBL document CHEMBL4033716, “The impact of the halogen bonding on D2 and 5-HT1A/5-HT7 receptor activity of azinesulfonamides of 4-[(2-ethyl)piperidinyl-1-yl]phenylpiperazines with antipsychotic and antidepressant properties” (Bioorg Med Chem, 2017).)
